Screening data: PubChem BioAssay, several laboratories
In the library only some 12% were active in any assay of this set; here they are far more common.
ABCG2 block – human ABCG2 inhibition, ABCB1 as counter-screen. Q9UNQ0. inhibition, % at 6.6 µM. AID 1325. IgMXP3 cells, JC-1 efflux, flow cytometry. actives 0.1% (n = 190,000);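 active = inhibition above 80%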;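 note: 0% = DMSO and 100% = nicardipine control wells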
Target sequence (Q9UNQ0 whole entry, looked up): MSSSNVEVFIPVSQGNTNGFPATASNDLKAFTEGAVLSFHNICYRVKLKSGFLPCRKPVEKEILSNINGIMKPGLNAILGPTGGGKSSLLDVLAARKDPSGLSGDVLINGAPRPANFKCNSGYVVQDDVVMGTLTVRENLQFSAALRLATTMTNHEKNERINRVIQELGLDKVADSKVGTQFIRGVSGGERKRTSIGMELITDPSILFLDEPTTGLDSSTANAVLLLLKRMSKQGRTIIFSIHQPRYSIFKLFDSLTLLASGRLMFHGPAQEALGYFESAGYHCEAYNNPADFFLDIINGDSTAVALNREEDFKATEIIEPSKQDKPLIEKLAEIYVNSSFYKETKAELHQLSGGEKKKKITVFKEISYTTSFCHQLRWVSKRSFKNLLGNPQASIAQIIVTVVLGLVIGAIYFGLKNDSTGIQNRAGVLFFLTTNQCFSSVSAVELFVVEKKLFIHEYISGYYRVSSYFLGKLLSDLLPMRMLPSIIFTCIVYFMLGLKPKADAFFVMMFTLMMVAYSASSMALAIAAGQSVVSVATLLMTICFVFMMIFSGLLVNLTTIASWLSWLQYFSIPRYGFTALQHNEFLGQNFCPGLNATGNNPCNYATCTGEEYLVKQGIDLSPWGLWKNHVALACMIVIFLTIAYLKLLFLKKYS
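System: two drug-resistant human cell lines, ABCG2 and ABCB1; controls: nicardipine high and DMSO low controls; times: 10 min exposure at 25 °C with rotation, no wash; detection: flow cytometry of retained JC-1 fluorescence; read-out basis: percent efflux inhibition, scaled nicardipine 100% to DMSO 0%; doses: one concentration, 6.6 µM final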
WT yeast gro inh – growth inhibition of WT yeast, mitochondrial fusion screen. mitochondrial fusion phenotypic screen, WT strain. inhibition, % at 10 µM. actives 2.1% (n = 190,000); in the data active = inhibition above about 58%; tested in S. cerevisiae
ABCB1 inh – blocks JC-1 efflux by human ABCB1 transporter. inhibition, % at 6.6 µM. CCRF-Adr cells, flow cytometry. AID 1326. P08183. actives 0.067% (n = 190,000); in the data active = inhibition above about 40%;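 note: 0% = vehicle and 100% = reference inhibitor; higher value means more JC-1 retained so stronger ABCB1 efflux block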
RAM network inh – inhibitors of the yeast RAM network. S. cerevisiae dse1pr::URA3 reporter, 5-FOA growth OD615, 2 d; analog-sensitive cbk1-as2 kinase mutant strain. inhibition, % at 50 µM. actives 1.8% (n = 190,000). AID 868;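 active = inhibition above a set limit, 3 SD over mean compound inhibition, cut at about 8.4% in these data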;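 note: 0% = DMSO-only wells with no growth and 100% = 10 µM 1-NA-PP1 full growth; inhibition rescues growth on 5-FOA so higher OD means more RAM inhibition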
Lmaj promast – inhibitors of Leishmania major promastigote growth; Leishmania major promastigotes, resazurin fluorescence viability; AID 1063; inhibition, % at 10 µM; actives 9% (n = 200,000); in the data active = inhibition above about 50%;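 note: promastigotes grown with compound for 44 hours at 28 °C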
* hit, by the source's call; x = no result shown.

SMILES	ABCG2 block	WT yeast gro inh	ABCB1 inh	RAM network inh	Lmaj promast
Cc1ccnc(NC(=O)c2cc([N+](=O)[O-])cc([N+](=O)[O-])c2)c1	15	-12	0	2	67*
CC1CC(C)CN(C(=O)C(NS(=O)(=O)c2ccc(Br)s2)c2ccccc2)C1 (configuration not stated)	-1	28	0	1	81*
CC(C)(C)NC(=O)/C(=C\C=C\c1ccccc1)NC(=O)c1ccc([N+](=O)[O-])cc1	22	6	4	3	4
C(#Cc1ccc(C#CCN2CCCC2)cc1)CN1CCCC1	4	-3	0	0	92*
CCN(CC)S(=O)(=O)c1ccc(NC(=O)c2cc(C(=O)OC)cc([N+](=O)[O-])c2)cc1	16	-9	0	4	30
Cc1cc(NC(=O)c2cccc(S(=O)(=O)N3CCCCCC3)c2)n(-c2ccccn2)n1	10	2	3	3	14
O=C(CN1CCc2ccccc2C1)NC1CCCC1	-1	5	0	0	6
COc1ccc(OCC(O)CN2CCN(c3ccccc3)CC2)cc1 (configuration not stated)	0	13	0	2	21
Cc1nn(-c2ccccc2)c(N2CCCC2)c1/C=N/O	4	-7	1	0	72*
CC1=CC(C)(C)N2C(=O)C3(C(C#N)=C(N)Oc4cc(O)ccc43)c3cccc1c32 (configuration not stated)	17	-12	-1	2	56*
Cc1cc(C(=O)COC(=O)c2ccccc2O)c(C)n1Cc1cccs1	2	10	0	9.0*	-3
CCN1CCCC1Cn1cnc2c([nH]c3ccc(Cl)cc32)c1=O (configuration not stated)	4	11	0	1	11
S=c1[nH]c(-c2ccccc2)cn1/N=C/c1cccc2ccccc12	-1	75*	-1	2	-10
C=CCN1C=C/C(=C\C=C(C#N)C#N)c2ccccc21	-7	44	0	4	70*
O=C(COC(=O)C12CC3CC(CC(O)(C3)C1)C2)Nc1ccccc1OC(F)F	1	58*	0	-1	3
Cc1ccc(N/C(N)=N/c2nc3c(c(=O)[nH]2)CCCC3)c(C)c1	4	-23	0	0	2
N#C/C(=C\c1cccs1)C(=O)Nc1nccs1	1	8	0	1	-5
Cc1ccccc1-c1ncc(CN2CCC(CO)(CCCc3ccccc3)CC2)cn1	5	87*	2	1	2
CCCCCC/C(C)=C1/SC(=S)NC1=O	-1	86*	0	2	-9
O=C1N/C(=N\N=C\c2cccs2)SC1Cc1cccc(Cl)c1Cl (configuration not stated)	-4	52	-1	4	11
COc1cc(C2N(c3ccccc3)CCN2c2ccccc2)cc(OC)c1OC	3	-19	1	1	2
CC(=O)Nc1ccc(N2CCCCC2)c(C(=O)Nc2cccc(C)c2)c1	7	42	2	1	81*
COc1ccc(-c2nc(N)nc(C)c2Oc2ccccc2Br)c(O)c1	0	83*	0	1	30
Cc1cc(=O)[nH]c(SCC(=O)NCC2CCCCC2)c1C#N	3	-10	-1	3	5
COC(=O)c1ccc(CNC(=O)CN(CCC(C)C)S(=O)(=O)c2ccc3c(c2)OCCO3)cc1	6	-6	3	6	56*
SMILES	ABCG2 block	WT yeast gro inh	ABCB1 inh	RAM network inh	Lmaj promast
COc1ccc(OC)c(NC(=O)c2cccc(Cn3cc(Br)c([N+](=O)[O-])n3)c2)c1	26	27	3	4	100*
CCCc1nc(C(C)(C)O)c(C(=O)O)n1Cc1ccc(-c2ccccc2-c2nn[nH]n2)cc1	-1	-6	x	x	x
Cc1nc(SCC(=O)O)c2oc3ccccc3c2n1	7	-2	1	3	-9
C[C@]12CC[C@H]3[C@@H](CCC4=CC(=O)CC[C@@]43C)[C@@H]1CC[C@@H]2C(=O)CO	1	-2	0	1	-4
CCn1c2ccccc2c2nc3cc(OC)c(OC)cc3nc21	3	-15	1	9.3*	73*
CCc1nnc(NC(=O)CCN(c2cc(C)cc(C)c2)S(=O)(=O)c2ccc(Cl)cc2)s1	22	2	1	3	79*
Fc1cccc(F)c1CSc1nc2ccccc2[nH]1	6	0	1	-1	100*
CCn1c(SCC(=O)Nc2oc(-c3ccccc3)c(-c3ccccc3)c2C#N)nnc1-c1ccncc1	15	0	0	4	-7
COc1ccc(CC2(C)OC(c3ccc(Cl)cc3)=NN2C(C)=O)cc1 (configuration not stated)	1	56	1	3	54*
CCN(Cc1ccccc1)S(=O)(=O)c1ccc(C(=O)Nc2nnc(-c3ccccc3OC)o2)cc1	-1	-18	0	6	99*
COCCNCCCCOc1ccccc1-c1ccccc1	2	-8	x	2	52*
CCCNC(=O)c1c(N)n(-c2cc(OC)cc(OC)c2)c2nc3ccccc3nc12	11	13	1	2	30
O=C1CC(c2ccccc2)n2nc(N3C(=O)c4ccccc4C3=O)nc2N1 (configuration not stated)	4	0	1	0	-3
CCN1CCN(c2ccc(NC(=O)c3ccc4c(c3)OCO4)cc2)CC1	3	64*	1	0	-3
COc1cccc(Cn2cc(N)cn2)c1	2	-4	1	1	98*
Cc1nn(-c2ccccc2)c(C)c1/C=N/NC(=O)c1cc(-c2cccc3ccccc23)n[nH]1	14	36	2	3	31
Cc1ccc(S(=O)(=O)N2CCOCC2)cc1N/N=C(\C#N)c1nc2ccccc2[nH]1	13	30	6	3	43
CCc1ccc2[nH]c(=O)c(CN(Cc3ccccc3OC)Cc3nnnn3Cc3ccco3)cc2c1	3	-11	7	1	99*
O=[N+]([O-])c1ccccc1Sc1nccn1Cc1ccccc1	2	5	0	1	20
OCCNCc1cccc(OCc2ccc(Cl)cc2)c1	11	7	1	1	54*
O=S(=O)(Nc1cccc2c1ccc1cccn12)c1cccs1	0	12	0	0	-3
CCCC(=O)c1c[nH]c(C(=O)N2CCOCC2)c1	14	-7	2	2	1
COc1cccc(-n2c(=O)c3c(C)c(C(=O)N(C)C)sc3n(CC(=O)NCC3CCCO3)c2=O)c1 (configuration not stated)	1	-2	0	1	-2
COc1cccc(N(C(=O)c2ccco2)C(C(=O)NC2CCCC2)c2cccnc2)c1 (configuration not stated)	2	3	1	0	-2
